According to ChEMBL document CHEMBL5032534, “COUPY Coumarins as Novel Mitochondria-Targeted Photodynamic Therapy Anticancer Agents” (J Med Chem, 2021):

How the values were obtained:
[1] = Selectivity index, ratio of IC50 for cytotoxicity against CHO cells to IC50 for antiproliferative activity against A2780 cells; format: toxicity, cell-based; settings: Chinese hamster (CHO cells); human (A2780 cells), CHO cells versus A2780 cells; read-out: Ratio IC50
Procedure, shortened: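 Selectivity factor is the IC50 in CHO cells over the IC50 in A2780 cells. Both were measured after 48 h of continuous treatment by MTT.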

[2] = Selectivity index, ratio of IC50 for cytotoxicity against BGM cells assessed as reduction in cell viability in dark to IC50 for cytotoxicity against human HeLA cells assessed as reduction in cell viability in dark; format: toxicity, cell-based; settings: African green monkey (BGM cells), BGM cells versus HeLa cells, read-out: Ratio IC50
Procedure, shortened: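 Selectivity factor is the dark IC50 in BGM normal renal cells over the dark IC50 in HeLa cells. Both come from the MTT phototoxicity procedure without irradiation.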

Structure (SMILES)	selectivity ratio [1]	selectivity ratio [2]
CCN(CC)c1ccc2c(c1)O/C(=C(/C#N)c1cc[n+](CC(=O)NCCCN)cc1)C=C2C	> 2.4	–
CN(C)c1ccc2c(c1)O/C(=C(/C#N)c1cc[n+](CC(F)(F)F)cc1)C=C2C(F)(F)F	–	1.9
CN(C)c1ccc2c(c1)O/C(=C(/C#N)c1cc[n+](C)cn1)C=C2C(F)(F)F	–	4.2
CN(C)c1ccc2c(c1)O/C(=C(/C#N)c1cc[n+](C)cc1)C=C2C(F)(F)F	> 5.1	–
